Bioassay records from PubChem.
TNAP act hiacc: TNAP activators at high phosphate acceptor level, primary screen, biochemical, luminescence, uHTS; Alkaline phosphatase, tissue-nonspecific isozyme (Homo sapiens), P05186; purified TNAP, CDP-star luminescence, 1 M DEA, 30 min; active compounds read high; 0 = EDTA background, 1 = DMSO-only activity; activation factor at 20 µM; 200,000 tested, under 10 active;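 active = activation factor at least 2 at 20 µM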
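Control set: EDTA negative control, DMSO positive control / Assay system: human TNAP / Quantity: TNAP 1/800 final / Evaluation: TNAP activation factor scaled between EDTA and DMSO control wells / Measured by: luminescent substrate turnover signal / Compound dosing: one dose, 20 µM / Times: 30 min enzyme reaction at room temperature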
TNAP inh hiacc: human TNAP enzyme inhibitors, primary screen, biochemical, luminescent, high phosphate acceptor level, uHTS; Alkaline phosphatase, tissue-nonspecific isozyme (Homo sapiens), P05186; purified TNAP, CDP-star luminescence, 1 M DEA; inhibition, % at 20 µM; actives 0.03% (n = 200,000); AID 1135, 2008;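 active = over 50% inhibition of tissue-nonspecific alkaline phosphatase at 20 µM in the single-dose screen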;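 note: plate controls were DMSO wells for no effect and EDTA-quenched wells as full inhibition for full effect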
TNAP inh no acc: human TNAP enzyme inhibitors, primary screen, biochemical, luminescent, no phosphate acceptor, uHTS. Alkaline phosphatase, tissue-nonspecific isozyme (Homo sapiens), P05186. purified TNAP, CDP-star luminescence, 30 min. inhibition, % at 20 µM. actives 0.26% (n = 200,000). AID 1012, 2008;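 active = tissue-nonspecific alkaline phosphatase inhibition above about 50% at 20 µM in the single-dose screen, limit read from the data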;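 note: 0% = DMSO negative control and 100% = EDTA positive control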
PMI act hi M6P: human PMI activators, high substrate, primary screen, biochemical, fluorescence intensity, near-saturating mannose 6-phosphate; AID 1216, 2008; actives 0.34% (n = 190,000); activation factor at 20 µM; Mannose-6-phosphate isomerase (Homo sapiens), P34949; coupled PMI enzyme assay, resazurin fluorescence, 20 min; active compounds read high; 1 = untreated enzyme, 0 = substrate-free blank;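 active = activation factor of 2 or more at 20 µM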
Target sequence (P34949 whole entry, looked up): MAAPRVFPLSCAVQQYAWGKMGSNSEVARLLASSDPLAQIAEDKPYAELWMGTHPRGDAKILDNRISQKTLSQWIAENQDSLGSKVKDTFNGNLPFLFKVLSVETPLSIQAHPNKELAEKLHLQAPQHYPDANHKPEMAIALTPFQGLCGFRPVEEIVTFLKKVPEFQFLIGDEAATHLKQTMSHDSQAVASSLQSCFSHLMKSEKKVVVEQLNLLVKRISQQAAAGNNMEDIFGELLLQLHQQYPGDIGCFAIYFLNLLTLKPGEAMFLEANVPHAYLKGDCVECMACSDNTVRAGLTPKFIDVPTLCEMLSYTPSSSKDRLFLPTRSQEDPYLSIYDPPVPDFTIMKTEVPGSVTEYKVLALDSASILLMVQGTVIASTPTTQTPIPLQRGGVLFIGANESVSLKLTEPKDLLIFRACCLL
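Material: human phosphomannose isomerase with PGI, G6PDH, diaphorase coupling enzymes; amount: PMI at 15 ng/mL final; also added: Mannose-6-phosphate 1.0 mM (near-saturating) plus 0.22 mM NADP+; incubation: enzyme reaction with compound 20 min at room temperature; signal: resorufin fluorescence (Ex 544/Em 590 nm) from resazurin via diaphorase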
PMI act: activators of human PMI, primary screen, biochemical, fluorescence intensity, near-Km mannose 6-phosphate | Mannose-6-phosphate isomerase (Homo sapiens), P34949 | purified human PMI, coupled resazurin fluorescence, 20 min; active compounds read high; 1 = vehicle control, 0 substrate-free wells | activation factor at 20 µM | actives 0.005% (n = 190,000);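 active = activation factor of 2 or more at 20 µM, relative to plate controls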
Numbers without * were called inactive; i = inactive; · = no result shown. Shown are actives, neighbours in structure and some others; about 0.64% of the full set was active somewhere.

SMILES	TNAP act hiacc	TNAP inh hiacc	TNAP inh no acc	PMI act hi M6P	PMI act
CCOc1cc(/C=N/Nc2nc(Nc3ccccc3)nc(N3CCCCC3)n2)ccc1OCC(=O)O	1	-1.0	-21.8	1.1	1.1
CCN(CC)c1ccc(/C=C2\C(=O)c3ccc(C(=O)O)cc3C2=O)cc1	0.6	39.0	57.0*	0.7	0.8
CCC(=O)NC(=S)NNC(=O)c1ccc(O)cc1	0.9	6.9	97.3*	·	·
Cc1nnc2n(Cc3ccccc3)c(=O)c3c4c(sc3n12)CN(Cc1ccccc1)CC4	1	-4.3	-0.8	0.9	0.9
Cc1ccc(S(=O)(=O)N(C)C)cc1NS(=O)(=O)c1ccc(Cl)s1	1	0.7	-3.6	0.9	0.9
CCCc1nn(C(=O)c2ccccc2)c2c1C(=O)CC(C)(C)C2	1	-1.2	51.5*	1	0.9
COc1ccc(/C=C(/C(=O)c2ccc(Cl)cc2Cl)n2cncn2)cc1	1	-0.8	0.5	1.1	1.1
Cc1ccc(C)c(N=Nc2nc3ccccc3n2C)c1	0.8	15.5	14.5	2.2*	1.3
Cn1c(-c2nnn(-c3ccc(F)cc3)n2)cc2ccccc21	1	-1.1	-8.9	1	1.2
Cc1ccc(/C=C2\CCCC3=C2NC(=S)NC3c2ccc(C)cc2)cc1 (configuration not stated)	0.9	9.0	6.1	2*	1.6
CN(C)c1ccc(/C=C/C(=O)c2ccccc2O)cc1	0.8	21.7	13.6	0.8	0.9
C=CCn1c(O)c(N=Nc2ccccc2C)c2ccccc21	1	4.5	12.4	2.2*	1.7
CC(=O)Sc1nc(-c2ccccc2)[nH]c1S(=O)(=O)c1ccc(C)cc1	1.1	-6.9	-10.4	2.2*	1.4
N#CC1=C(N)Oc2n[nH]c(-c3cccs3)c2C1C1C=CCCC1 (configuration not stated)	1	-4.6	53.5*	0.9	1
COc1ccc(Cl)cc1NC(=O)CN1CCC(n2nnc3cc(C)ccc32)CC1	2.7*	-173.4	i	1	1
S=C(Nc1ccccc1Cl)NC1CC2CCCC(C1)N2C1CC1 (configuration not stated)	1	1.6	-7.6	0.8	1
COc1cc(OC)c(-c2c3cc(O)c(=O)cc-3oc3cc(O)c(O)cc23)cc1OC	0.8	21.7	-324.9	0.3	0.3
O=C1C2CC=CCC2C(=O)N1c1n[nH]c(Cc2ccccc2)n1 (configuration not stated)	1	1.8	95.6*	1	0.9
Cc1ccc(C)c(N2CCN(CC3CC=CCC3)CC2)c1 (configuration not stated)	1	-2.8	-17.2	1.1	1
CC1(C)Cc2ccccc2C2CC(O)C(=O)N21 (configuration not stated)	1	-2.6	-11.0	2*	1.4
c1csc(-c2nn3c(Cn4nnc5ccccc54)nnc3s2)c1	1	-4.3	62.4*	0.9	0.9
O=C1NCCC/C1=N/Nc1ccc(F)cc1	1	-4.1	-9.2	2.2*	1.6
Cc1ccc(-c2cc3nn(-c4ccccc4)c(N)c3c(=O)o2)cc1	1	1.0	-4.6	0.9	0.9
Cc1nccn1CC(=O)N/N=C/c1cccc(O)c1	1	2.4	-0.9	0.9	0.9
O=C(NCCSCc1c(F)cccc1Cl)c1ccc(CN2CCOCC2)cc1	1	-2.9	-14.1	1	1.1
SMILES	TNAP act hiacc	TNAP inh hiacc	TNAP inh no acc	PMI act hi M6P	PMI act
COc1ccc(-c2[nH]ncc2CNCc2cc(C)n(C)n2)c(F)c1	1.1	-6.6	68.3*	0.9	0.9
COc1ccc(C(=O)N/N=C/c2cc3ccccc3[nH]c2=S)cc1	1	1.9	9.9	2*	1.7
CCCOc1ccc(N2C(=O)CC(N3CCN(CCN=CC4C(=O)CC(C)(C)CC4=O)CC3)C2=O)cc1 (configuration not stated)	1.1	-5.5	-4.8	1.1	1
COc1cc(C=C2C(=O)c3ccccc3C2=O)cc(OC)c1OC	0.9	9.1	4.2	1.2	1.2
O=C(CN1C(=O)C2CCCCC2C1=O)N1CCN(c2ccc(F)cc2)CC1 (configuration not stated)	1.1	-5.0	-10.8	1	1
CCC(=O)NNc1ccc(Br)cc1	1	-2.8	-9.1	2.8*	2*
O=C(O)c1ccc(/C=N/Nc2cccc(C(F)(F)F)c2)cc1	1	-3.1	-20.6	1.3	1.4
COc1ccc(CS(=O)(=O)CC2(O)CCN(C(=O)c3cccc(C(F)(F)F)c3)CC2)cc1	1	-1.5	-1.7	1	1
Fc1ccc(N/N=C2/CC(c3ccccc3)Oc3ccccc32)c(F)c1 (configuration not stated)	1	3.2	-0.6	2.5*	1.7
C=CCn1c(O)c(N=NC(=O)OC(C)(C)C)c2ccccc21	1	4.9	2.1	1	0.9
CCC1Nc2ccccc2-c2nnc(SC)nc2O1 (configuration not stated)	1.1	-8.4	3.1	1.1	1
COC(=O)c1cc(-c2ccc(Br)cc2)on1	1.1	-7.0	-15.1	0.9	1
COc1ccc(-c2csc(CCN3N=C(C)CC3=O)n2)cc1	1.1	-5.6	-23.0	2.1*	1.6
CCN(CC)c1ccc(C(=O)O)cc1	0.9	7.1	-1.6	1	1
O=C(CN1CCCCC1)N/N=C/c1cc2ccccc2nc1Cl	1	-0.9	-9.6	1.1	1
CCOc1cc(/C=N/NC(=O)CNc2cccc(C)c2)ccc1OC(=O)c1ccccc1	1	-0.2	-1.2	0.9	0.9
CCCCc1c(C)nc2ccc(C)cc2c1SCCC(=O)O	1	-2.8	-6.4	1.5	1.5
O=[N+]([O-])c1ccc(Nc2cccc(F)c2)nc1	1	-2.5	-2.0	0.9	0.9
CC1(C)CC(=O)C2=C(C1)OC(N)=C([N+](=O)[O-])C2c1cccs1 (configuration not stated)	1.1	-7.6	-13.4	0.9	1
Cc1cc(C)c2nc(NCCCNC(=S)NCCCN(C)C)c(C#N)cc2c1	1.1	-10.3	-16.7	1.1	1.1
Cc1nn(-c2cccc(C(F)(F)F)c2)c(Cl)c1/C=N/Nc1cccc(C(=O)O)c1	1.1	-5.1	1.9	2.5*	1.6
S=c1[nH]nc(-c2ccco2)n1/N=C/c1ccccn1	1.1	-5.4	-12.6	0.9	0.8
COC(=O)c1cc(-c2c[nH]c3ccccc23)n[nH]1	1	0.5	89.2*	0.9	0.9
O=C(NNc1ccc(C2CCCCC2)cc1)C(O)(c1ccccc1)c1cccs1 (configuration not stated)	1	-4.6	-11.8	2.1*	1.2
